Test: Toxicity liver stage against HepG2, at 10uM
Assay type: cell-based
Set-up: test concentration 10 uM, cell line HepG2-A16-CD81EGFP
Settings: human, HepG2-A16-CD81EGFP cells; read-out: INHIBITION
Outline: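 Uninfected HepG2-A16-CD81EGFP cells, 3 × 10^3 per well, 1536-well, plated on prespotted compound at 10 μM final, parasite-free screening media added to match infected plates; puromycin 10 μM positive, DMSO 0.5% negative; run in parallel with 48 h PbLuc assay at 37 °C, 5% CO2; viability by CellTiter-Glo luminescence, normalized to controls.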

Row | Structure (SMILES) | cytotoxicity at 10 µM
1 | CCCc1cnc(C)nc1N1CCC(Cc2cccc(C(N)=O)c2)C1 (stereo unspecified) | 3.52%
2 | c1cncc(COCC2CN(Cc3ccco3)Cc3ccnn3C2)c1 (stereo unspecified) | -14.4%
3 | CN(Cc1nc(Cc2cccc(F)c2)no1)C1CCOCC1 | 2.79%
4 | COc1c(C2CCCN2C(=O)c2ccc3[nH]cnc3c2)c(C)nn1C (stereo unspecified) | -8.04%
5 | O=C(NCc1cnc2n1CCN(Cc1nccs1)CC2)C1CCC1 | 0.588%
6 | Cc1oc(-c2cccc(F)c2F)nc1CN(C)CCO | -9.49%
7 | O=C(Cn1cccnc1=O)NCc1cccnc1OCC(F)(F)F | -11.9%
8 | C[C@@H](CO)Nc1cc(-c2cn[nH]c2)ncn1 | -10.6%
9 | CC(c1nc(C2CC2)no1)N1CCN(Cc2cccc(F)c2F)CC1 (stereo unspecified) | -4.93%
10 | Cc1cc(C)c(OCC(=O)NS(=O)(=O)c2cccnc2)c(C)c1 | -1.35%
11 | CN1CCN2C[C@@H](CO)[C@H](c3ccccc3)[C@H]2C1 | 8.78%
12 | Cc1ccc(N2Cc3c(CN(C)C)nn(C)c3C2)nn1 | 2.47%
13 | CC(C)n1cnnc1CNC(=O)CCCOc1ccccc1F | -4.56%
14 | O=C(NCc1ncc[nH]1)c1c(F)cccc1I | -6.78%
15 | CCc1nnc(Nc2cc(C)nc(C3CCN(c4ncccn4)C3)n2)s1 (stereo unspecified) | 3.07%
16 | Cc1nc(Nc2nnc(C)s2)cc(C2CCCN2)n1 (stereo unspecified) | 3.81%
17 | CC(=O)NCCNC(=O)CNC1CCCN(c2ccc(C)nn2)C1 (stereo unspecified) | 3.47%
18 | CO[C@H]1CC[C@H]2[C@H]1OCCN2C(=O)c1nn(C)c2ccccc12 | 5.33%
19 | Cc1noc(-c2ccc(N3CCC[C@H]3CO)nc2)n1 | 1.48%
20 | c1cncc(CN2CCC(c3n[nH]c(C4CC4)n3)CC2)c1 | 4.99%
21 | COc1cc(C(=O)NC(CC(=O)O)c2cccs2)cc(Cl)c1OC (stereo unspecified) | 4.31%
22 | CCc1nnc2n1CCN(CC(=O)Nc1sccc1C#N)C2 | -7.67%
23 | CC(C)N(C)CCC(=O)N1CCCC(c2ccc(C(=O)O)cc2)C1 (stereo unspecified) | -4.1%

Row | Structure (SMILES) | cytotoxicity at 10 µM
24 | CC(C)NC(=O)c1ccn(COc2c(Cl)cccc2Cl)n1 | 7.44%
25 | Cc1cnn(C2CCCN(C(=O)c3ccc(OCC4CC4)nc3)C2)c1 (stereo unspecified) | -4.04%
26 | OCc1cn([C@@H]2c3ccccc3C3(CCNCC3)[C@H]2O)nn1 | -3.45%
27 | O=S1(=O)c2ccccc2OCC2(CCN(CCO)CC2)CN1CC1CC1 | 0.864%
28 | Cc1ccc(S(=O)(=O)NCC(C)C#N)cc1Br (stereo unspecified) | 0.727%
29 | CCN(CC)CCC(=O)N1CCc2c(nc(N(C)C)nc2N(C)C)C1 | -14.4%
30 | COc1ccc(CN2CCCCC2CNC(=O)OC(C)(C)C)cc1F (stereo unspecified) | -2.26%
31 | O=S(=O)(CCCN1CCOC(Cn2cccn2)C1)c1ccccc1 (stereo unspecified) | -2.54%
32 | COC(=O)CNC(=O)c1ccn(-c2ccc(Cl)c(Cl)c2)n1 | -8.77%
33 | Cc1c(F)cccc1S(=O)(=O)N(C)CC(C)O (stereo unspecified) | 4.98%
34 | COc1cccc2c(=O)n(Cc3cc(C4CC4)[nH]n3)cnc12 | 3.76%
35 | CN1CCCN(S(=O)(=O)c2cn(C)cn2)c2cc(Cl)ccc21 | 2.14%
36 | CN(C)C(=O)CN1CCC2(C1)CN(CC1CCOCC1)C2 | -9.91%
37 | CCc1c(C(=O)O)nnn1-c1cc(C)ccc1C | -23.7%
38 | CC(C)(NC(=O)C1CCCN(C2CCCC2)C1)c1nnc(N)s1 (stereo unspecified) | 3.27%
39 | Cc1cc(N2CCOC(c3ccc(N(C)C)cn3)C2)nc(N)n1 (stereo unspecified) | 5.62%
40 | Cc1ccc(C)c(CSc2nnc(C(N)C(C)C)o2)c1 (stereo unspecified) | 9.24%
41 | Cn1ncc(C(=O)N2CCN(CCS(C)(=O)=O)CC2)c1Cl | 4.33%
42 | O=C(c1ccc(Br)o1)N1CCN(Cc2ccc(F)cc2)CC1 | 9.08%
43 | O=C1CSC(c2ccsc2)c2c(n(C3CCOCC3)[nH]c2=O)N1 (stereo unspecified) | 9.53%
44 | COCCN(C)C[C@@H]1CN(C(=O)c2ccoc2)C[C@@H]1CO | -18.4%
45 | COc1cccc(-c2nc(CNCc3cccnc3)cs2)c1 | -9.37%
46 | CN(C)C1(CNc2nccc(-c3cnn(C)c3)n2)CCSC1 (stereo unspecified) | -126%

Row | Structure (SMILES) | cytotoxicity at 10 µM
47 | Cc1ccc(-c2nc3cc(S(=O)(=O)N4CCCC4)ccc3n2C)o1 | 1.38%
48 | O=C1NCCN(CC2CC2)C12CCN(Cc1ccco1)CC2 | 2.55%
49 | CC(=O)NC1CCCN(C(=O)c2ccc(Br)cc2O)C1 (stereo unspecified) | -10.4%
50 | CN(C)C(=O)CC1CC2(CCN(Cc3ccco3)CC2)c2ccccc21 (stereo unspecified) | -11.3%
51 | Cc1nc(C(=O)N2CCN(S(C)(=O)=O)[C@@H]3CS(=O)(=O)C[C@@H]32)cs1 | -9.19%
52 | CN(C)c1ccc(NC(=O)CN2CCS(=O)(=O)CC2)cn1 | 6.56%
53 | Cc1cc2n(n1)CC(CNC1CCN(c3ccccn3)CC1)CN2 (stereo unspecified) | 6.09%
54 | COc1ccc(CN(C)[C@@H]2COC[C@H]2c2ccc(F)cc2)cc1 | 10.9%
55 | CNC(=O)c1n[nH]c2c1C(c1cccc3nsnc13)CC(=O)N2 (stereo unspecified) | -13%
56 | CC(O)CN1CCN(C(=O)c2cc3ccccc3c(=O)[nH]2)CC1 (stereo unspecified) | -2.64%
57 | COc1ccc(/C=C/CN2CCN(c3ncccc3C(N)=O)CC2)cc1 | -8.88%
58 | NC(=O)c1cnc(NC2CCC(c3ccccc3)CC2)c(Cl)c1 (stereo unspecified) | 27.2%
59 | Cc1ccc(Nc2nccc(C3CN(CC(N)=O)C3)n2)nc1 | -1.91%
60 | Cc1cccc(CN2C[C@@H]3COC[C@]3(CNC(=O)c3ccno3)C2)n1 | 3.84%
61 | CC(=O)N1CCCC2(C1)CN(c1nncs1)CCO2 (stereo unspecified) | -102%
62 | N#Cc1ccccc1CN1CCC(CN2CCOCC2)C1 (stereo unspecified) | -4.5%
63 | COC(=O)Cn1c(=O)cc(C(F)F)c2c(C)nn(CC(F)F)c21 | 6.2%
64 | CC(C)OCCCNC(=O)Nc1cccc2ncccc12 | 2.96%
65 | CCSCCNC(=O)c1ccc(S(=O)(=O)N2C[C@H]3C[C@@H]2CN3)cc1 | -1.98%
66 | Cc1cnc(-c2cccc(-c3ccn(CCCO)n3)c2)nc1N(C)C | -7.6%
67 | Nc1nc2c(c(N3CCCC(OCc4ccccn4)C3)n1)CCNCC2 (stereo unspecified) | -11.4%
68 | CCc1noc(C2CCCCN2C(=O)c2nnc3ccccc3n2)n1 (stereo unspecified) | 0.795%
69 | COc1ccccc1N1CCN(C(=O)NC(C)c2nncn2C)CC1 (stereo unspecified) | -4.23%

Row | Structure (SMILES) | cytotoxicity at 10 µM
70 | O=C1CCCN1Cc1nnc2n1CCCN(C(=O)c1ccco1)C2 | 8.3%
71 | Cc1nc(C2CCCN(C(=O)c3scnc3C)C2)no1 (stereo unspecified) | -3.18%
72 | COCCCNC(=O)N1CCC(CNC(=O)c2cnn(C)c2)CC1 | -1.3%
73 | Cc1c2c(C(F)F)cc(SCC(=O)O)nc2nn1C | -9.38%
74 | Cn1ccc(C(=O)NCCOc2ccc3c(c2)CCC3)cc1=O | 3.68%
75 | O=C(Cc1ccsc1)N1CCC(c2ccncc2)CC1 | 8.89%
76 | CC(C)c1nc(CCn2cncn2)n(-c2ccc3c(c2)OCCO3)n1 | 6.52%
77 | CN1CCN(C(=O)c2cc(C#N)cs2)c2ccccc2C1 | 10.2%
78 | CC[C@@H]1N(Cc2nccs2)CCC[C@]12CCC(=O)N2CCOC | 2.49%
79 | COC(=O)CC1CCN(C(=O)c2ccccc2-n2nnnc2C)CC1 | -7.27%
80 | Cc1nc2c(c(=O)n1C)CN(C(=O)C1CCCN(C(N)=O)C1)C2 (stereo unspecified) | -2.38%
81 | Cc1c(C(=O)N2CCC3(CCCN(CC4CC4)C3=O)C2)ccn1C (stereo unspecified) | -3.92%
82 | CCc1nnc(CN(CC)C(=O)C2CC(=O)N(C3CCCC3)C2)o1 (stereo unspecified) | -2.57%
83 | CCCc1n[nH]c(C2CN(C(=O)c3cc(C4CC4)on3)CCO2)n1 (stereo unspecified) | 0.471%
84 | CS(=O)(=O)N1C[C@H]2CC[C@@H](C1)N(CCC(=O)NCc1ccco1)C2 | -17.9%
85 | CCN(C(=O)c1ccc(-c2ccccc2)nc1C)C1CC(=O)NC1=O (stereo unspecified) | -4.18%
86 | Cc1nc(CCNC(=O)N2CCC(Cc3cnn(C)c3)C2)cs1 (stereo unspecified) | -6.13%
87 | COc1ccc(CCC(=O)Nc2ccc3ncn(C)c(=O)c3c2)cc1 | 6.44%
88 | NCCn1nc(C2CCN(C(=O)Cc3ccccc3)C2)c2nccnc21 (stereo unspecified) | -15.9%
89 | Cc1nc(N(C)C)cc(C2(C)CCCNC2)n1 (stereo unspecified) | 2.05%
90 | CN(CCc1ccccc1)C1CCCN(Cc2nccn2C)C1 (stereo unspecified) | -18.5%
91 | CC(C)(C)C(O)CN1CCN(Cc2nccn2CC(F)(F)F)CC1 (stereo unspecified) | 4.77%
92 | O=C(C1CCCC1)N1CCO[C@H]2[C@H](OCC3CCOCC3)CC[C@@H]21 | 5.05%

Row | Structure (SMILES) | cytotoxicity at 10 µM
93 | O=C([C@H]1COC[C@H]2CN(C3CCCC3)C[C@H]21)N1CCCO1 | 2.14%
94 | CN1C(=O)CCC12CCN(c1ccc(C#N)cn1)CC2 | -109%
95 | O=C(NCCC(=O)N1CCCCCC1)c1c(O)cc(F)cc1F | -1.8%
96 | COCCNc1c(C#N)c2c(c3nncn13)CN(C)CC2 | 6.83%
97 | N#Cc1ccc(N2CCC3(CCCN(c4ccccn4)C3)C2)nc1 (stereo unspecified) | 15.6%
98 | CN1CCc2[nH]nc(C(=O)N3CCCC4(CN(C)C(=O)O4)C3)c2C1 (stereo unspecified) | -53.6%
99 | CCOC1CCN(C(=O)NCCN(C)C(=O)OC(C)(C)C)CC1 | 15.8%
100 | CC(C)c1nc(CN(C)C(=O)c2cn3ccsc3n2)cs1 | 8.35%
101 | CC(C)C(=O)NC1COC2(CCN(Cc3cccnc3)CC2)C1 (stereo unspecified) | 2.11%
102 | CCc1nc(CSc2nnc(N)n2C2CC2)no1 | 6.12%
103 | CN(Cc1ccccc1)CC1(O)CCCN(CC(C)(C)C)C1=O (stereo unspecified) | -12.4%
104 | CCCNC(=O)[C@@H]1CCCN1[C@@H](C(=O)NC)C1CC1 | 1.32%
105 | CCCc1nc(CN2CCCC2Cn2cncn2)no1 (stereo unspecified) | -2%
106 | O=C(c1cccnc1O)N1CCCN(c2cccnn2)CC1 | 6.82%
107 | O=C(CO)N1CCC(c2cncc(-c3cccc(Cl)c3)n2)CC1 | -0.105%
108 | COc1ccc(CN2CC[C@@H](O)[C@@H]2Cc2ccccc2)cc1 | 4.49%
109 | Cc1nn(C)c(C)c1NC(=O)CN1CCOC(Cn2cccn2)C1 (stereo unspecified) | -1.81%
110 | CN(C)CCn1c2c(ccc1=O)CCN(Cc1cnn(C)c1)CC2 | -2.65%
111 | CN(Cc1ccsc1)C(=O)Nc1ccc(S(=O)(=O)N(C)C)cc1 | 2.23%

Reference: ChEMBL document CHEMBL4513216, “Probing the Open Global Health Chemical Diversity Library for Multistage-Active Starting Points for Next-Generation Antimalarials” (ACS Infect Dis, 2020)
